Laboratory results as given in ChEMBL document CHEMBL1139492, “Structure-activity relationships and effects on neuroactive steroid synthesis in a series of 2-phenylimidazo[1,2-a]pyridineacetamide peripheral benzodiazepine receptors ligands” (J Med Chem, 2005).

Columns and labels:
[1] = target: T1, Translocator protein (Rattus norvegicus, UniProt P16257); assay: Displacement of [3H]PK11195 from peripheral benzodiazepine receptor of rat cerebral cortex; format: tissue-based
Method in brief: (§1)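 Rat tissue (cerebral cortex, ovary) homogenised in 50 vol PBS pH 7.4 at 4 °C, spun at 40 000g for 30 min, washed, resuspended in 10 vol PBS. […] Filtration on polyethyleneimine-soaked GF/B filters, scintillation counting. […] Means of three experiments in duplicate; Ki reported.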

[2] = target: Benzodiazepine receptors; peripheral & central (Rattus norvegicus) (UniProt O09028+P15431+P18506+P18508+P19969+P20236+P23574+P23576+P28471+P28473+P30191+P62813+P63079+P63138+Q91ZM7+Q9ES14+P16257); assay: Ratio of inhibition for peripheral benzodiazepine receptor of rat ovary and central benzodiazepine GABA-A receptor; format: tissue-based; parameters: scale not given here; conditions: Female gonad
[3] = target: GABA-A receptor; anion channel; assay: Inhibitory concentration of central benzodiazepine GABA-A receptor of rat cerebral cortex; format: tissue-based
Method in brief: (§2)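 Rat cerebral cortex homogenised in 50 vol ice-cold 50 mM Tris-HCl pH 7.4, spun twice at 20 000g for 10 min. Membranes (0.4–0.5 mg protein) incubated with [3H]flunitrazepam for 60 min at 0 °C. Rapid filtration on GF/B filters, scintillation counting. Nonspecific binding with 5 μM diazepam. Means of three experiments in duplicate; Ki reported.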

[4] = target: T1, Translocator protein; assay: Displacement of [3H]-PK11195 from peripheral benzodiazepine receptor of rat ovary; format: tissue-based, Female gonad; method in brief: as §1
[5] = target: T1, Translocator protein; assay: Inhibitory concentration against peripheral benzodiazepine receptor of rat cerebral cortex; format: tissue-based; method in brief: as §1
[6] = target: GABA-A receptor; anion channel; assay: Displacement of [3H]flunitrazepam from central benzodiazepine GABA-A receptor of rat cerebral cortex; format: tissue-based; method in brief: as §2
[7] = target: T1, Translocator protein; assay: Inhibitory concentration against peripheral benzodiazepine receptor of rat ovary; format: tissue-based, Female gonad; method in brief: as §1
[8] = tested on: Rattus norvegicus; assay: Effect of the 25 mg/kg compound on progesterone concentration in rat plasma after 30 min of intraperitoneal administration; format: functional, organism-based; parameters: dose 25 mg/kg
Method in brief: (§3)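 Male Sprague–Dawley rats, about 60 days old, given 25 mg/kg ip in saline with three drops Tween 80 per 5 mL, 0.3 mL/100 g; sampled 30 min later. Brain taken after focused microwave irradiation of the head, plasma after guillotine. Cortex and plasma extracted with ethyl acetate; steroids measured by radioimmunoassay. Results in ng/g tissue, at least eight rats per group, compared with vehicle-treated rats.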

[9] = tested on: Rattus norvegicus; assay: Effect of the 25 mg/kg compound on progesterone concentration in rat cerebral cortex after 30 min of intraperitoneal administration; format: functional, organism-based; parameters: dose 25 mg/kg; method in brief: as §3
[10] = tested on: Rattus norvegicus; assay: Effect of the 25 mg/kg compound on 3-alpha,5alpha-THPROG concentration in rat plasma after 30 min of intraperitoneal administration; format: functional, organism-based; parameters: dose 25 mg/kg; method in brief: as §3
[11] = tested on: Rattus norvegicus; assay: Effect of the 25 mg/kg compound on 3-alpha,5alpha-THPROG concentration in rat cerebral cortex after 30 min of intraperitoneal administration; format: functional, organism-based; parameters: dose 25 mg/kg; method in brief: as §3
[12] = tested on: Rattus norvegicus; assay: Effect of the 25 mg/kg compound on 3-alpha,5alpha-THDOC concentration in rat cerebral cortex after 30 min of intraperitoneal administration; format: functional, organism-based; parameters: dose 25 mg/kg; method in brief: as §3
[13] = tested on: Rattus norvegicus; assay: Effect of the 25 mg/kg compound on 3-alpha,5alpha-THDOC concentration in rat plasma after 30 min of intraperitoneal administration; format: functional, organism-based; parameters: dose 25 mg/kg; method in brief: as §3

T1 sequence (P16257 whole entry, looked up): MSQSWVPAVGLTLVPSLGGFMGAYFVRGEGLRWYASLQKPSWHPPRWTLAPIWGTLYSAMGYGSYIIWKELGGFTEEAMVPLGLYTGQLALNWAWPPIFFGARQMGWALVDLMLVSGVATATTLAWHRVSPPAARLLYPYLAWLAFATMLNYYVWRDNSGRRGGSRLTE

Compound	Ki [1] [nM]	Selectivity index [2]	pIC50 [3]	Ki [4] [nM]	IC50 [5] [nM]	Ki [6] [nM]	IC50 [7] [nM]	Concentration [8] [ng/mL]	Concentration [9] [ng/g]	Concentration [10] [ng/mL]	Concentration [11] [ng/g]	Concentration [12] [ng/g]	Concentration [13] [ng/mL]
O=C(Cc1c(-c2ccccc2)nc2c(Cl)cc(Cl)cn12)N1CCCC1	757	0.029	5	6650	1240	6880	–	–	–	–	–	–	–
CCCCN(C(=O)Cc1c(-c2ccc(Cl)cc2)nc2ccc(Cl)cn12)c1ccccc1	0.884	1.8	6.133	8.82	1.5	506	11.6	–	–	–	–	–	–
CCCN(Cc1ccc([N+](=O)[O-])cc1)C(=O)Cc1c(-c2ccc(Cl)cc2)nc2c(Cl)cc(Cl)cn12	16	2.16	5	50.5	27.2	6880	69.7	–	–	–	–	–	–
CCCCN(Cc1ccccc1)C(=O)Cc1c(-c2ccccc2)nc2c(Cl)cc(Cl)cn12	14.1	2.05	5	64.7	24.2	7010	89.7	–	–	–	–	–	–
CC(C)(C)N(Cc1ccccc1)C(=O)Cc1c(-c2ccc(Cl)cc2)nc2c(Cl)cc(Cl)cn12	2100	-0.26	5	12900	3440	7590	18200	–	–	–	–	–	–
O=C(Cc1c(-c2ccc(Cl)cc2)nc2c(Cl)cc(Cl)cn12)NC1CCCCC1	140	0.977	5	749	229	7590	1050	–	–	–	–	–	–
CCCCN(C)C(=O)Cc1c(-c2ccc(Cl)cc2)nc2c(Cl)cc(Cl)cn12	0.302	3.48	5	2.46	0.45	6880	3.3	14.9	8.9	16.2	7.4	3.9	8.1
O=C(Cc1c(-c2ccccc2)nc2c(Cl)cc(Cl)cn12)NC1CCCCC1	771	0.884	5	942	1320	7010	1310	–	–	–	–	–	–
O=C(Cc1c(-c2ccccc2)nc2c(Cl)cc(Cl)cn12)Nc1ccncc1	1240	0.387	5	2970	2100	7750	4100	–	–	–	–	–	–
CN(C(=O)Cc1c(-c2ccc(Cl)cc2)nc2c(Cl)cc(Cl)cn12)c1ccccc1	0.203	3.77	5	1.27	0.33	6880	1.7	13.9	7.2	20.3	7.4	2.8	8.3
O=C(Cc1c(-c2ccc(Cl)cc2)nc2c(Cl)cc(Cl)cn12)Nc1ccccc1	11.7	2.6	5	18.3	19.9	6880	25.2	–	–	–	–	–	–
O=C(Cc1c(-c2ccccc2)nc2c(Cl)cc(Cl)cn12)N1CCCCC1	95.9	0.837	5	1030	157	7590	1460	–	–	–	–	–	–
CCOC(=O)C1CCCN(C(=O)Cc2c(-c3ccc(Cl)cc3)nc3ccc(Cl)cn23)C1 (stereo not drawn)	19.6	-0.205	6.725	207	35.2	130	302	–	–	–	–	–	–
CCCCN(C(=O)Cc1c(-c2ccc(Cl)cc2)nc2c(Cl)cc(Cl)cn12)c1ccccc1	7.84	3.32	5	3.65	13.3	6880	4.8	–	–	–	–	–	–
CCCCN(C)C(=O)Cc1c(-c2ccccc2)nc2c(Cl)cc(Cl)cn12	2.16	3.64	5	1.72	3.5	–	2.3	13.6	10.6	16.5	9.2	4.1	10.4
O=C(Cc1c(-c2ccc(Cl)cc2)nc2c(Cl)cc(Cl)cn12)N1CCCC1	126	1.02	5	608	215	7010	843	–	–	–	–	–	–
